ChEMBL document CHEMBL1125451, “Structure-activity studies of a novel bicyclic oxytocin antagonist” (J Med Chem, 1992)
Activity calls are given as the source filed them. No cut-off for these calls is given here. Numbered stars: 1 amine (or outer) side, 2 acyl side, 3 side chain; on linkers, the order of the positions; unused ones are H or OH. Bridge positions count the residues as written; N and C are the ends. Square brackets hold non-standard residues; d marks the D form. Peptide text beside a SMILES is read from it. * marks the point of attachment. X1 = CC(C)(CC(=O)[*:1])S[*:2]; Mpa = O=C(O)CCS; For = O=C*

Columns and labels:
[1] = test system: Rattus norvegicus; assay: In vivo pressor activity by vasopressin assay in rats(inactive up to dose 2*10e-2); assay type: functional
[2] = test system: Rattus norvegicus; assay: (§1) In vivo oxytocin antagonistic activity […] was determined by galactogogic assay; assay type: functional
[3] = test system: Rattus norvegicus; assay: (§2) In vivo pressor activity by vasopressin assay in rats; assay type: functional
[4] = test system: Rattus norvegicus; assay: In vivo pressor activity by vasopressin assay in rats; o = inactive up to dose 2*10e-2; assay type: functional, organism-based
[5] = species: Rattus norvegicus; assay: In vitro oxytocin antagonistic activity against rat uterine strips; o = inactive up to dose 2*10e-2; assay type: functional
Outline: (§3)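 Isolated uterine strips from Wistar rats estrogenized 24-48 h beforehand, tested in Munsick's solution by the Holton method. Cumulative oxytocin dose-response curves were constructed, with antagonist added to the bath 1 min before the oxytocin curve was started. Antagonism expressed as pA2.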

[6] = species: Rattus norvegicus; assay: In vitro oxytocin antagonistic activity against rat uterine strips; assay type: functional; conditions: read-out: pA2 (converted); outline: as §3
[7] = target: T1, Oxytocin receptor (Rattus norvegicus, UniProt P70536); assay: In vitro Oxytocin receptor antagonistic activity against rat uterine strips; assay type: functional; conditions: read-out: pA2 (converted); outline: as §3
T1 sequence (P70536 whole entry): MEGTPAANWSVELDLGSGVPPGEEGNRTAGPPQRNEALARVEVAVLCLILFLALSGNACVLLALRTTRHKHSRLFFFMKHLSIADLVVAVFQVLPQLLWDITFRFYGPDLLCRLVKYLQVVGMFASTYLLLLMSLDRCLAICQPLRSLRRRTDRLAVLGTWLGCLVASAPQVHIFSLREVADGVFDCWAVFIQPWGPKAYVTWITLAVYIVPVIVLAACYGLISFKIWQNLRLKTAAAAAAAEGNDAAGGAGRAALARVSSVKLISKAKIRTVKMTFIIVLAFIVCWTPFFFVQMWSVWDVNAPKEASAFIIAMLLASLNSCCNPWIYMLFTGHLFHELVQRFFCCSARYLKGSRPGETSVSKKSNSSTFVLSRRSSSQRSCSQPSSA

[8] = test system: Rattus norvegicus; assay: as §2; assay type: functional, organism-based; conditions: read-out: pA2 (converted)
[9] = test system: Rattus norvegicus; assay: as §1; assay type: functional, organism-based; conditions: read-out: pA2 (converted)

Q: `CC[C@H](C)[C@@H]1NC(=O)[C@H](Cc2ccc(O)cc2)NC(=O)[C@@H](N)C(C)(C)SSC[C@@H](C(=O)N2CCC[C@H]2C(=O)N[C@@H](CC(C)C)C(=O)NCC(N)=O)NC(=O)[C@H](CC(N)=O)NC(=O)[C@H](CCC(N)=O)NC1=O` was tested. Which Activity [1] did it give?
A: 0 IU mg-1

Q: What does the source list for `CC[C@H](C)[C@@H]1NC(=O)[C@H](Cc2ccc(O)cc2)NC(=O)CCSSC[C@@H](C(=O)N2CCC[C@H]2C(=O)N[C@@H](CC(C)C)C(=O)NCC(N)=O)NC(=O)[C@H](CC(N)=O)NC(=O)[C@H](CCC(N)=O)NC1=O`?
A: Activity [2]: 541 IU mg-1; Activity [3]: 1.44 IU mg-1

Q: `CC[C@H](C)[C@@H]1NC(=O)[C@H](Cc2ccc(O)cc2)NC(=O)CCSSC[C@@H](C(=O)N2CCC[C@H]2C(=O)N[C@@H](CCCCNC=O)C(=O)NCC(N)=O)NC(=O)[C@H](CC(N)=O)NC(=O)[C@H](CCC(=O)O)NC1=O` was tested. Which Activity [2] did it give?
A: 8 IU mg-1

Q: How did the Activity [2] turn out when `CC[C@H](C)[C@@H]1NC(=O)[C@H](Cc2ccc(O)cc2)NC(=O)CCSSC[C@@H](C(=O)N2CCC[C@H]2C(=O)N[C@@H](CCCCNC=O)C(=O)NCC(N)=O)NC(=O)[C@H](CC(N)=O)NC(=O)[C@H](CCC(N)=O)NC1=O` was run?
A: 517 IU mg-1

Q: And the Activity [3]?
A: 101.6 IU mg-1

Q: `CC[C@H](C)[C@@H]1NC(=O)[C@H](Cc2ccc(O)cc2)NC(=O)CCSSC[C@@H](C(=O)N2CCC[C@H]2C(=O)N[C@@H](CCCCN)C(=O)NCC(N)=O)NC(=O)[C@H](CC(N)=O)NC(=O)[C@H](CCC(N)=O)NC1=O` was tested. Which Activity [2] did it give?
A: 272 IU mg-1

Q: What about the Activity [3] of the same compound?
A: 368 IU mg-1

Q: `CC[C@H](C)[C@@H]1NC(=O)[C@H](Cc2ccc(O)cc2)NC(=O)CCSSC[C@@H](C(=O)N2CCC[C@H]2C(=O)N[C@@H](CCCCN)C(=O)NCC(N)=O)NC(=O)[C@H](CC(N)=O)NC(=O)[C@H](CCC(=O)O)NC1=O` was tested. Which Activity [2] did it give?
A: 9.1 IU mg-1

Q: And the Activity [3]?
A: 0.1 IU mg-1

Q: For `CC[C@@H](C)[C@@H]1NC(=O)[C@@H](Cc2ccc(O)cc2)NC(=O)CCSSC[C@@H](C(=O)N2CCC[C@@H]2C(=O)N[C@@H](CCCCNC=O)C(=O)NCC(N)=O)NC(=O)[C@H](CC(N)=O)NC(=O)[C@@H](CCC(=O)O)NC1=O`, which Activity [4] is on record?
A: inactive

Q: What about the Activity [5] of the same compound?
A: inactive

Q: Which Kb [6] does the source give for `CC[C@H](C)[C@@H]1NC(=O)[C@H](Cc2ccc(O)cc2)NC(=O)CC(C)(C)SSC[C@@H](C(=O)N2CCC[C@H]2C(=O)N[C@@H](CCCCNC=O)C(=O)NCC(N)=O)NC(=O)[C@H](CC(N)=O)NC(=O)[C@H](CCC(=O)O)NC1=O` (YIENCPK(For)G-NH2; linker N-5 via X1) here?
A: 7940 nM

Q: For `CC[C@H](C)[C@@H]1NC(=O)[C@H](Cc2ccc(O)cc2)NC(=O)CC(C)(C)SSC[C@@H](C(=O)N2CCC[C@H]2C(=O)N[C@@H](CCCCN)C(=O)NCC(N)=O)NC(=O)[C@H](CC(N)=O)NC(=O)[C@H](CCC(=O)O)NC1=O` (YIENCPKG-NH2; linker N-5 via X1) [listing 1 of 2 here], which Kb [7] is on record?
A: 1580 nM

Q: Which results are given for `CC[C@H](C)[C@@H]1NC(=O)[C@H](Cc2ccc(O)cc2)NC(=O)CC(C)(C)SSC[C@@H](C(=O)N2CCC[C@H]2C(=O)N[C@@H](CCCCN)C(=O)NCC(N)=O)NC(=O)[C@H](CC(N)=O)NC(=O)[C@H](CCC(=O)O)NC1=O` (YIENCPKG-NH2; linker N-5 via X1) [listing 2 of 2 here]?
A: Activity [2]: <0.01 IU mg-1; Activity [3]: 0 IU mg-1

Q: For `CC[C@H](C)[C@@H]1NC(=O)[C@H](Cc2ccc(O)cc2)NC(=O)CC(C)(C)SSC[C@@H](C(=O)N2CCC[C@H]2C(=O)N[C@@H](CCCCNC=O)C(=O)NCC(N)=O)NC(=O)[C@H](CC(N)=O)NC(=O)[C@H](CCC(N)=O)NC1=O` (YIQNCPK(For)G-NH2; linker N-5 via X1) [listing 1 of 2 here], which Kb [8] is on record?
A: 631 nM

Q: And the Kb [6]?
A: 39.8 nM

Q: Which Activity [2] does the source give for `CC[C@H](C)[C@@H]1NC(=O)[C@H](Cc2ccc(O)cc2)NC(=O)CC(C)(C)SSC[C@@H](C(=O)N2CCC[C@H]2C(=O)N[C@@H](CCCCNC=O)C(=O)NCC(N)=O)NC(=O)[C@H](CC(N)=O)NC(=O)[C@H](CCC(N)=O)NC1=O` (YIQNCPK(For)G-NH2; linker N-5 via X1) [listing 2 of 2 here] here?
A: 1.1 IU mg-1

Q: How did the Kb [7] turn out when `CC[C@H](C)[C@@H]1NC(=O)[C@H](Cc2ccc(O)cc2)NC(=O)CC(C)(C)SSC[C@@H](C(=O)N2CCC[C@H]2C(=O)N[C@@H](CCCCN)C(=O)NCC(N)=O)NC(=O)[C@H](CC(N)=O)NC(=O)[C@H](CCC(N)=O)NC1=O` (YIQNCPKG-NH2; linker N-5 via X1) was run?
A: 16.6 nM

Q: Which results are given for `CC[C@H](C)[C@@H]1NC(=O)[C@H](Cc2ccc(O)cc2)NC(=O)CC(C)(C)SSC[C@@H](C(=O)N2CCC[C@H]2C(=O)N[C@@H](CC(C)C)C(=O)NCC(N)=O)NC(=O)[C@H](CC(N)=O)NC(=O)[C@H](CCC(N)=O)NC1=O` (YIQNCPLG-NH2; linker N-5 via X1)?
A: Kb [8]: 537 nM; Kb [6]: 115 nM

Q: How did the Kb [7] turn out when `CC[C@H](C)[C@@H]1NC(=O)[C@H](Cc2ccc(O)cc2)NC(=O)CCSSC[C@@H]2NC(=O)[C@H](CC(N)=O)NC(=O)[C@H](CCC(=O)NCCCC[C@@H](C(=O)NCC(N)=O)NC(=O)[C@@H]3CCCN3C2=O)NC1=O` ([Mpa]YIENCPKG-NH2; disulfide 1-6; lactam 4-8) [listing 1 of 2 here] was run?
A: 6.31 nM

Q: And the Kb [9]?
A: 1000 nM

Q: `CC[C@H](C)[C@@H]1NC(=O)[C@H](Cc2ccc(O)cc2)NC(=O)CCSSC[C@@H]2NC(=O)[C@H](CC(N)=O)NC(=O)[C@H](CCC(=O)NCCCC[C@@H](C(=O)NCC(N)=O)NC(=O)[C@@H]3CCCN3C2=O)NC1=O` ([Mpa]YIENCPKG-NH2; disulfide 1-6; lactam 4-8) [listing 2 of 2 here] was tested. Which Activity [3] did it give?
A: 0.1 IU mg-1

Q: `CC[C@H](C)[C@@H]1NC(=O)[C@H](Cc2ccc(O)cc2)NC(=O)[C@@H](N)CSSC[C@@H](C(=O)N2CCC[C@H]2C(=O)N[C@@H](CC(C)C)C(=O)NCC(N)=O)NC(=O)[C@H](CC(N)=O)NC(=O)[C@H](CCC(N)=O)NC1=O` [OXYTOCIN] was tested. Which Activity [2] did it give?
A: 450 IU mg-1

Q: What about the Activity [3] of the same compound?
A: 3.1 IU mg-1
